Key:
[1] = target: T1, Sterol O-acyltransferase 1 (Rattus norvegicus) (UniProt O70536); experiment: In vitro percentage inhibition against Acyl coenzyme A:cholesterol acyltransferase derived from rat adrenals; set-up: concentration or dose not given beside the values; details: concentration not given here
T1 sequence (whole entry): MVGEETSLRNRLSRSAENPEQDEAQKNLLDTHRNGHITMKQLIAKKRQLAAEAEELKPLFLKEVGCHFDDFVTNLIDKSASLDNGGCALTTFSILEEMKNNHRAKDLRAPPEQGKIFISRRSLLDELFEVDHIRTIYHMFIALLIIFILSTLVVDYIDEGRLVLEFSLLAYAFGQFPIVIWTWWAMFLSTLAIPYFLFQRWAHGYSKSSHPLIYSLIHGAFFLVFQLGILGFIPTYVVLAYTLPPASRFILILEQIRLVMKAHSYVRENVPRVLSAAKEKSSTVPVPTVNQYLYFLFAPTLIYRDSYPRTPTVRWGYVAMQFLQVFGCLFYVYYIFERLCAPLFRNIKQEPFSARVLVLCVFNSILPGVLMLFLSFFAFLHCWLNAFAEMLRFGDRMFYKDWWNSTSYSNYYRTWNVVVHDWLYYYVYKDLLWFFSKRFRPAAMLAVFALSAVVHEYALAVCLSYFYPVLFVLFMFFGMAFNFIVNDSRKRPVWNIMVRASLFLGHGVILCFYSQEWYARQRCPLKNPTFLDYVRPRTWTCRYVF
Method in brief: (§1)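 Rat adrenal 1000g supernatant (microsomal ACAT) in 0.2 M KH2PO4 pH 7.4 with BSA; test compound at final 5.2 µg/mL, preincubated 37 °C 10 min; [14C]oleoyl-CoA (0.4 µCi) added, 37 °C 30 min. Cholesteryl ester separated by TLC, scintillation counted; mean percent inhibition against compound-free control.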

[2] = target: T1, Sterol O-acyltransferase 1 (Rattus norvegicus); experiment: Serum hypolipidemic activity in rats; type: functional
Method in brief: (§2)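 Male CD-1 Sprague-Dawley rats, 140–150 g, fed 1% cholesterol/0.5% cholic acid diet with compound admixed at 0.01% (about 10 mg/kg/day) for 7 days. Serum and liver cholesterol measured by Technicon autoanalyzer methods; expressed as percent of control.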

[3] = target: T1, Sterol O-acyltransferase 1 (Rattus norvegicus); experiment: Liver hypolipidemic activity in rats; type: functional; method in brief: as §2
[4] = target: T1, Sterol O-acyltransferase 1 (Rattus norvegicus); experiment: In vitro percentage inhibition against acyl coenzyme A:cholesterol acyltransferase derived from rat adrenals; set-up: concentration or dose not given beside the values; details: concentration not given here; method in brief: as §1

| SMILES | inhibition [1] [%] | SS [2] [%] | LS [3] [%] | inhibition [4] [%] |
| --- | --- | --- | --- | --- |
| Cc1ccc(NC(=O)N(CCCCC2CCCCC2)CCCCC2CCCCC2)c(C)c1 | 86 | 80 | 106 | – |
| O=C(NCc1ccccc1)Nc1ccccc1Cl | 50 | 92 | 96 | – |
| CCCCCCCCCCCCN(CCCCCCCCCCCC)C(=O)Nc1ccc(C)cc1C | 26 | 86 | 120 | – |
| Cc1ccc(NC(=O)Nc2ccc(C)cc2C)c(C)c1 | 10 | 100 | 85 | – |
| C#CCN(CC#C)C(=O)Nc1ccc(C)cc1C | 33 | 73 | 93 | – |
| CCCCCCCCCCCCCCN(CCCCCCCCCCCCCC)C(=O)Nc1ccc(C)cc1C | -7 | 107 | 121 | – |
| Cc1ccc(NC(=O)N(Cc2ccccc2)Cc2ccccc2)c(C)c1 | 90 | 52 | 31 | – |
| CCCCCCCCCCCCCCCCCCN(CCCCCCCCCCCCCCCCCC)C(=O)Nc1ccc(C)cc1C | -6 | 106 | 123 | – |
| CCCCc1ccc(NC(=O)N(Cc2ccccc2)Cc2ccccc2)cc1 | 91 | 62 | 87 | – |
| O=C(Nc1ccc(Cl)cc1C(F)(F)F)N(Cc1ccccc1)Cc1ccccc1 | 82 | 66 | 57 | – |
| Cc1cccc(NC(=O)N(Cc2ccccc2)Cc2ccccc2)c1C | 85 | 65 | 51 | – |
| Cc1ccc(NC(=O)N(Cc2ccccc2)Cc2ccccc2)cc1C | 72 | 97 | 60 | – |
| COc1cccc(NC(=O)NCc2ccccc2)c1 | – | 110 | 94 | 34 |
| COc1ccc(C)cc1NC(=O)N(Cc1ccccc1)Cc1ccccc1 | 88 | 83 | 44 | – |
| CCCCCCCC/C=C/CCCCCCCCN(Cc1ccc(CCCC)cc1)C(=O)Nc1ccc(C)cc1C (stereo in doubt; 161) | 9 | 130 | 87 | – |
| CCCCN(CC(c1ccc(Cl)cc1)c1ccc(Cl)cc1)C(=O)Nc1ccc(C)cc1C | 81 | 110 | 84 | – |
| Cc1ccc(NC(=O)N(CCC(C)CC(C)(C)C)CCC(C)CC(C)(C)C)c(C)c1 (stereo not given) | 90 | 71 | 70 | – |
| CCOC(=O)c1ccc(NC(=O)N(Cc2ccccc2)Cc2ccccc2)cc1 | – | 120 | 83 | 93 |

Next, values leading:

| inhibition [1] [%] | SS [2] [%] | LS [3] [%] | inhibition [4] [%] | SMILES |
| --- | --- | --- | --- | --- |
| 89 | 47 | 22 | – | CCCCCCCCN(CCCCCCCC)C(=O)Nc1ccc(C)cc1C |
| – | 111 | 103 | 62 | CCCCN(CCCC)C(=O)Nc1cc(Cl)c(Cl)cc1Cl |
| – | 93 | 75 | 94 | CCCCN(Cc1ccccc1)C(=O)Nc1cc(C)cc(C)c1 |
| – | 68 | 91 | 83 | CCCCN(Cc1ccccc1)C(=O)Nc1c(C)cccc1C |
| 75 | 100 | 91 | – | CCCCN(CCCC)C(=O)Nc1cccc(C(F)(F)F)c1 |
| 51 | 64 | 100 | – | CCCCN(CCCC)C(=O)Nc1cccc(C(C)=O)c1 |
| – | 120 | 107 | 91 | CCCCN(Cc1ccccc1)C(=O)Nc1cc(Cl)cc(Cl)c1 |
| 96 | 127 | 110 | – | CCCCN(CCCC)C(=O)Nc1cc(C)ccc1C |
| – | 63 | 37 | 76 | CCCCN(Cc1ccccc1)C(=O)Nc1c(C)cc(C)cc1C |
| – | 48 | 32 | 88 | CCCCN(Cc1ccccc1)C(=O)Nc1c(Cl)cc(Cl)cc1Cl |
| – | 121 | 100 | 64 | CCCCN(CCCC)C(=O)Nc1ccccc1 |
| – | 127 | 109 | 59 | CCCCN(CCCC)C(=O)Nc1ccc(OC)cc1 |

Source: ChEMBL document CHEMBL1124354, “Potential antiatherosclerotic agents. 6. Hypocholesterolemic trisubstituted urea analogues” (J Med Chem, 1989)
